# Measurements published in ChEMBL document CHEMBL1137665, “Antistaphylococcal activity of CG400549, a new experimental FabI inhibitor, compared with that of other agents” (2007).
# Assays:
# Type in all cases: functional
# Staphylococcus aureus [1] = test: Antimicrobial activity against panton-valentine leukocidin-negative community-acquired methicillin-resistant Staphylococcus aureus 481 by agar dilution CLSI method
# Procedure, shortened: (§1)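 CLSI agar dilution MIC against S. aureus clinical isolates. Calcium was added to the medium for daptomycin testing. Vancomycin plates were read after a full 24-h incubation.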
# Staphylococcus aureus [2] = test: Antimicrobial activity against community-acquired vancomycin-intermediate Staphylococcus aureus 504 by agar dilution CLSI method; procedure, shortened: as §1
# Staphylococcus aureus [3] = test: Antimicrobial activity against vancomycin-resistant Staphylococcus aureus 510 Hershey by agar dilution CLSI method
# Procedure, shortened: (§2)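 Agar dilution MIC per CLSI methodology; calcium supplemented for daptomycin testing; vancomycin plates read after a full 24-h incubation.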
# Staphylococcus aureus [4] = test: Antimicrobial activity against methicillin-resistant Staphylococcus aureus 525 by agar dilution CLSI method; procedure, shortened: as §1
# Staphylococcus aureus [5] = test: Antimicrobial activity against vancomycin-intermediate Staphylococcus aureus 504 after 50 passages by multi-step resistance selection technique
# Procedure, shortened: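 Multistep selection: S. aureus strains (MSSA and MRSA, including VISA and VRSA) were passaged serially once daily in subinhibitory concentrations of each antimicrobial. Mutant and parent identities were confirmed by pulsed-field gel electrophoresis at the end of the study. Mutant MIC stability was checked after 10 daily subcultures on antibiotic-free media.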
# Staphylococcus aureus [6] = test: Antimicrobial activity against vancomycin-resistant Staphylococcus aureus 509 Michigan after 20 passages by multi-step resistance selection technique
# Procedure, shortened: (§3)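 Multistep selection: 10 S. aureus strains (8 MRSA incl. two VRSA, two VISA; 2 MSSA) serially passaged daily at subinhibitory concentrations of each antimicrobial; MICs of mutants retested and compared with parent; clone identity versus parent confirmed by pulsed-field gel electrophoresis at study end.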
# Staphylococcus aureus [7] = test: Antimicrobial activity against methicillin-resistant Staphylococcus aureus 547 after 21 passages by multi-step resistance selection technique
# Procedure, shortened: (§4)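 Multistep selection by daily serial passage of each strain in subinhibitory drug concentrations for the stated number of passages. Mutant MIC was then determined. Identity of mutants and parents was confirmed by pulsed-field gel electrophoresis.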
# Staphylococcus aureus [8] = test: Antimicrobial activity against vancomycin-intermediate Staphylococcus aureus 555 Hershey after 50 passages by multi-step resistance selection technique; procedure, shortened: as §3
# Staphylococcus aureus [9] = test: Antimicrobial activity against methicillin-susceptible Staphylococcus aureus 540 after 24 passages by multi-step resistance selection technique; procedure, shortened: as §4
# Staphylococcus aureus [10] = test: Antimicrobial activity against panton-valentine leukocidin-negative community-acquired methicillin-resistant Staphylococcus aureus 481 after 14 passages with CG400549 measured after 10 antibiotic-free subculture by multi-step resistance selection technique
# Procedure, shortened: (§5)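 Mutants from multistep daily serial passage in subinhibitory drug were then subcultured daily 10 times on antibiotic-free medium. MIC was redetermined after these subcultures to assess stability. Clone identity was checked by pulsed-field gel electrophoresis.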
# Staphylococcus aureus [11] = test: Antimicrobial activity against vancomycin-intermediate Staphylococcus aureus 504 after 14 passages with CG400549 measured after 10 times antibiotic-free subculture by multi-step resistance selection technique
# Procedure, shortened: (§6)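 Multistep-selected mutants (daily passage at subinhibitory drug levels) then subcultured 10 times daily on antibiotic-free medium; MIC redetermined afterwards and compared with the MIC recorded at the end of selection; clone identity to parent checked by pulsed-field gel electrophoresis.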
# Staphylococcus aureus [12] = test: Antimicrobial activity against vancomycin-intermediate Staphylococcus aureus 504 after 22 passages with Linezolid measured after 10 times antibiotic-free subculture by multi-step resistance selection technique; procedure, shortened: as §6
# Staphylococcus aureus [13] = test: Antimicrobial activity against vancomycin-resistant Staphylococcus aureus 509 Michigan after 28 passages with Linezolid measured after 10 antibiotic-free subculture by multi-step resistance selection technique; procedure, shortened: as §6
# Staphylococcus aureus [14] = test: Antimicrobial activity against methicillin and vancomycin-resistant Staphylococcus aureus 509 after single-step resistance selection by agar dilution CLSI method
# Procedure, shortened: (§7)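 Single-step selection on drug-containing agar across 10 strains (2 MSSA, 8 MRSA, including VRSA and VISA). Colonies arising on confluent background growth were retested by CLSI agar dilution MIC. Resistance was defined as an MIC more than 4× the parent MIC.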
# Staphylococcus aureus [15] = test: Antimicrobial activity against vancomycin-resistant Staphylococcus aureus 510 Hershey after 14 passages with quinupristin-dalfopristin measured after 10 antibiotic-free subculture by multi-step resistance selection technique; procedure, shortened: as §6
# Staphylococcus aureus [16] = test: Antimicrobial activity against vancomycin-intermediate Staphylococcus aureus 555 Hershey by agar dilution CLSI method; procedure, shortened: as §2
# Staphylococcus aureus [17] = test: Antimicrobial activity against panton-valentine leukocidin-positive community-acquired methicillin-resistant Staphylococcus aureus 490 after 14 passages by multi-step resistance selection technique; procedure, shortened: as §3
# Staphylococcus aureus [18] = test: Antimicrobial activity against methicillin-resistant Staphylococcus aureus 525 after 14 passages with CG400549 measured after 10 antibiotic-free subculture by multi-step resistance selection technique; procedure, shortened: as §5
# Staphylococcus aureus [19] = test: Antimicrobial activity against methicillin-resistant Staphylococcus aureus 525 after 20 passages with daptomycin measured after 10 antibiotic-free subculture by multi-step resistance selection technique; procedure, shortened: as §5
# Staphylococcus aureus [20] = test: Antimicrobial activity against methicillin-resistant Staphylococcus aureus 525 after 16 passages with quinupristin-dalfopristin measured after 10 antibiotic-free subculture by multi-step resistance selection technique; procedure, shortened: as §5
# Staphylococcus aureus [21] = test: Antimicrobial activity against methicillin-resistant Staphylococcus aureus 547 after 21 passages with daptomycin measured after 10 antibiotic-free subculture by multi-step resistance selection technique; procedure, shortened: as §5
# Staphylococcus aureus [22] = test: Antimicrobial activity against methicillin-resistant Staphylococcus aureus 547 after 21 passages with quinupristin-dalfopristin measured after 10 antibiotic-free subculture by multi-step resistance selection technique; procedure, shortened: as §5
# Staphylococcus aureus [23] = test: Antimicrobial activity against methicillin-susceptible Staphylococcus aureus 540 after 16 passages with quinupristin-dalfopristin measured after 10 antibiotic-free subculture by multi-step resistance selection technique; procedure, shortened: as §5
# Staphylococcus aureus [24] = test: Antimicrobial activity against methicillin-susceptible Staphylococcus aureus 543 after 18 passages with quinupristin-dalfopristin measured after 10 antibiotic-free subculture by multi-step resistance selection technique; procedure, shortened: as §5
# Staphylococcus aureus [25] = test: Antimicrobial activity against methicillin-resistant vancomycin-intermediate Staphylococcus aureus 504 after single-step resistance selection by agar dilution CLSI method; procedure, shortened: as §7
# Staphylococcus aureus [26] = test: Antimicrobial activity against methicillin-resistant Staphylococcus aureus 481 after single-step resistance selection by agar dilution CLSI method; procedure, shortened: as §7
# Staphylococcus aureus [27] = test: Antimicrobial activity against methicillin-resistant Staphylococcus aureus 490 after single-step resistance selection by agar dilution CLSI method; procedure, shortened: as §7
# Staphylococcus aureus [28] = test: Antimicrobial activity against methicillin-resistant Staphylococcus aureus 547 after single-step resistance selection by agar dilution CLSI method; procedure, shortened: as §7
# Staphylococcus aureus [29] = test: Antimicrobial activity against methicillin-susceptible Staphylococcus aureus 540 after single-step resistance selection by agar dilution CLSI method; procedure, shortened: as §7
# Staphylococcus aureus [30] = test: Antimicrobial activity against vancomycin-intermediate Staphylococcus aureus 504 after 14 passages by multi-step resistance selection technique; procedure, shortened: as §3
# Staphylococcus aureus [31] = test: Antimicrobial activity against vancomycin-resistant Staphylococcus aureus 510 Hershey after 14 passages by multi-step resistance selection technique; procedure, shortened: as §3
# Staphylococcus aureus [32] = test: Antimicrobial activity against methicillin-resistant Staphylococcus aureus 547 after 14 passages by multi-step resistance selection technique; procedure, shortened: as §4
# Staphylococcus aureus [33] = test: Antimicrobial activity against vancomycin-intermediate Staphylococcus aureus 555 Hershey after 14 passages by multi-step resistance selection technique; procedure, shortened: as §3
# Staphylococcus aureus [34] = test: Antimicrobial activity against methicillin-susceptible Staphylococcus aureus 540 after 14 passages by multi-step resistance selection technique; procedure, shortened: as §4
# Staphylococcus aureus [35] = test: Antimicrobial activity against methicillin-susceptible Staphylococcus aureus 543 after 14 passages by multi-step resistance selection technique; procedure, shortened: as §4
# Staphylococcus aureus [36] = test: Antimicrobial activity against panton-valentine leukocidin-positive community-acquired methicillin-resistant Staphylococcus aureus 490 after 17 passages by multi-step resistance selection technique; procedure, shortened: as §3
smiles,measurement,setting,value
CCCCCCCCCC(=O)N[C@@H](Cc1c[nH]c2ccccc12)C(=O)N[C@H](CC(N)=O)C(=O)N[C@@H](CC(=O)O)C(=O)N[C@@H]1C(=O)NCC(=O)N[C@@H](CCCN)C(=O)N[C@@H](CC(=O)O)C(=O)N[C@H](C)C(=O)N[C@@H](CC(=O)O)C(=O)NCC(=O)N[C@H](CO)C(=O)N[C@@H]([C@H](C)CC(=O)O)C(=O)N[C@@H](CC(=O)c2ccccc2N)C(=O)O[C@@H]1C,MIC,Staphylococcus aureus [1],1 µg/mL
same,MIC,Staphylococcus aureus [2],4 µg/mL
same,MIC,Staphylococcus aureus [3],1 µg/mL
same,MIC,Staphylococcus aureus [4],1 µg/mL
same,MIC,Staphylococcus aureus [5],16 µg/mL
same,MIC,Staphylococcus aureus [6],8 µg/mL
same,MIC,Staphylococcus aureus [7],8 µg/mL
same,MIC,Staphylococcus aureus [8],32 µg/mL
same,MIC,Staphylococcus aureus [9],8 µg/mL
same,MIC,Staphylococcus aureus [10],1 µg/mL
same,MIC,Staphylococcus aureus [11],1 µg/mL
same,MIC,Staphylococcus aureus [12],1 µg/mL
same,MIC,Staphylococcus aureus [13],2 µg/mL
same,MIC,Staphylococcus aureus [14],0.5 µg/mL
same,MIC,Staphylococcus aureus [15],0.5 µg/mL
same,MIC,Staphylococcus aureus [16],16 µg/mL
same,MIC,Staphylococcus aureus [17],8 µg/mL
same,MIC,Staphylococcus aureus [18],1 µg/mL
same,MIC,Staphylococcus aureus [19],2 µg/mL
same,MIC,Staphylococcus aureus [20],1 µg/mL
same,MIC,Staphylococcus aureus [21],4 µg/mL
same,MIC,Staphylococcus aureus [22],1 µg/mL
same,MIC,Staphylococcus aureus [23],2 µg/mL
same,MIC,Staphylococcus aureus [24],2 µg/mL
same,MIC,Staphylococcus aureus [25],0.5 µg/mL
same,MIC,Staphylococcus aureus [26],0.5 µg/mL
same,MIC,Staphylococcus aureus [27],0.5 µg/mL
same,MIC,Staphylococcus aureus [28],0.5 µg/mL
same,MIC,Staphylococcus aureus [29],0.5 µg/mL
Cc1c(N)cccc1Cn1ccc(OCCc2cccs2)cc1=O [CG-400549],MIC,Staphylococcus aureus [1],0.25 µg/mL
same,MIC,Staphylococcus aureus [2],0.25 µg/mL
same,MIC,Staphylococcus aureus [3],0.25 µg/mL
same,MIC,Staphylococcus aureus [4],0.25 µg/mL
same,MIC,Staphylococcus aureus [30],2 µg/mL
same,MIC,Staphylococcus aureus [31],4 µg/mL
same,MIC,Staphylococcus aureus [32],32 µg/mL
same,MIC,Staphylococcus aureus [33],2 µg/mL
same,MIC,Staphylococcus aureus [34],16 µg/mL
same,MIC,Staphylococcus aureus [35],8 µg/mL
same,MIC,Staphylococcus aureus [10],2 µg/mL
same,MIC,Staphylococcus aureus [11],2 µg/mL
same,MIC,Staphylococcus aureus [12],0.25 µg/mL
same,MIC,Staphylococcus aureus [13],0.5 µg/mL
same,MIC,Staphylococcus aureus [14],0.125 µg/mL
same,MIC,Staphylococcus aureus [15],0.25 µg/mL
same,MIC,Staphylococcus aureus [16],0.25 µg/mL
same,MIC,Staphylococcus aureus [36],8 µg/mL
same,MIC,Staphylococcus aureus [18],4 µg/mL
same,MIC,Staphylococcus aureus [19],0.125 µg/mL
same,MIC,Staphylococcus aureus [20],0.125 µg/mL
same,MIC,Staphylococcus aureus [21],0.125 µg/mL
same,MIC,Staphylococcus aureus [22],0.125 µg/mL
same,MIC,Staphylococcus aureus [23],0.125 µg/mL
same,MIC,Staphylococcus aureus [24],0.125 µg/mL
same,MIC,Staphylococcus aureus [25],0.125 µg/mL
same,MIC,Staphylococcus aureus [26],0.125 µg/mL
same,MIC,Staphylococcus aureus [27],0.125 µg/mL
same,MIC,Staphylococcus aureus [28],0.125 µg/mL
same,MIC,Staphylococcus aureus [29],0.125 µg/mL
